In assay [1] the test system is Jurkat cells. As to the kind of experiment: Global fatty acylation by metabolic labeling. It is filed as cell-based. Particulars: 25 μM inhibitor, 15 hrs.
The subject of assay [2] is Jurkat cells. Nature of the assay: Western blot for global protein lysine acetylation. Particulars: Jurkat cells treated with 25 μM HDAC inhibitor. The format is cell-based. Put shortly: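 Jurkat cells in RPMI 1640 with 10% FBS, exposed to test compound (25 μM) for 15 hrs. Cells lysed in 4% SDS buffer with protease inhibitor cocktail and nuclease, protein quantified by BCA.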
In general terms: In western blotting, separated proteins are transferred to a membrane and probed.

For a further assay, the system named is HeLa cells. As to the kind of experiment: Global fatty acylation by metabolic labeling. It is filed as cell-based. The procedure, abridged:
(§1)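 Cells grown in DMEM with 10% FBS at 37 °C, 5% CO2. They were pretreated with test compound or DMSO, then cultured with Alk12, an alkyne myristic acid analogue, for metabolic labeling. Labeled proteins were clicked to BODIPY-azide and precipitated. Cysteine acylation was removed with 0.5 M hydroxylamine pH 8.0 at 95 °C for 7 min. Read-out was in-gel fluorescence after SDS-PAGE.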

Another assay has as its system HEK-293T cells. As to the kind of experiment: Global fatty acylation by metabolic labeling. It is filed as cell-based, human. The procedure, abridged:
as §1

In the next assay the test system is MDA-MB 231 cells. Nature of the assay: Global fatty acylation by metabolic labeling. The format is cell-based. The procedure, abridged:
as §1

The next assay concerns the target T1, HDAC8 (Homo sapiens, UniProt Q9BY41).
T1 sequence (Q9BY41 1-377): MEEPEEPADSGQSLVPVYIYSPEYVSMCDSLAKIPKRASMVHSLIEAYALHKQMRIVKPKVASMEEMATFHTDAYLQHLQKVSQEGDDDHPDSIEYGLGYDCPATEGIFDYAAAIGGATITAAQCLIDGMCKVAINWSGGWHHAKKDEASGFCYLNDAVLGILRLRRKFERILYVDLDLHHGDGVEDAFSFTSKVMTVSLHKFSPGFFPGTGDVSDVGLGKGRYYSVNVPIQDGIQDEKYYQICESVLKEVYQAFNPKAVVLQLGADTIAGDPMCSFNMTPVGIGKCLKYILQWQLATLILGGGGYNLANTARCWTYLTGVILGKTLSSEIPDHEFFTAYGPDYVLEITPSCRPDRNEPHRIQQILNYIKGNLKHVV
As to the kind of experiment: HDAC8 kinetics assay on H3K9 acyl peptides. It is filed as biochemical. Particulars: for kcat/Km: from slope of linear plot where kcat ND.

[3] abbreviates: recombinant HDAC8 from E. coli, 1 μM, 37 °C, 1 hr, pH 8, duplicate, ± S.D.
Where [4] appears, read: recombinant HDAC8 from Sf9 insect cells.
Where [5] appears, read: recombinant HDAC8 from E. coli, 1 μM, 37 °C, 1 hr, pH 8, duplicate, ± S.D., SD.

The text below walks through data of publication PMC5305809 (ACS chemical biology, 2016).

In general, Km refers to the concentration of substrate that gives half-maximal velocity.

`Nc1ccccc1NC(=O)c1ccc(CNc2nccc(-c3cccnc3)n2)cc1` [Mocetinostat]: the “global protein lysine fatty acylation vs control (Alk12 labeling)” value in the assay with Jurkat cells [1] was “only PCI-34051-treated Jurkat cells exhibited enhanced global protein lysine fatty acylation”. In addition, in the assay with Jurkat cells [2], the “global lysine acetylation level (Western blot)” value (“global lysine acetylation level” for short) is “did not noticeably increase protein lysine acetylation”.

Turning to `COc1ccc(Cn2ccc3ccc(C(=O)NO)cc32)cc1` [PCI-34051], the “fatty acylation vs DMSO control (Alk12 labeling)” value in the assay with HeLa cells, with HEK-293T cells and in the assay with MDA-MB 231 cells was “slightly increased fatty acylation” in each case. The “global protein lysine fatty acylation vs control (Alk12 labeling)” value in the assay on Jurkat cells [1] is “exhibited enhanced global protein lysine fatty acylation”. The “global lysine acetylation level” value with Jurkat cells [2] is “did not noticeably increase protein lysine acetylation”.

As to `Cc1[nH]c2ccccc2c1CCNCc1ccc(/C=C/C(=O)NO)cc1` [Panobinostat], in the assay on Jurkat cells [1], the “global protein lysine fatty acylation vs control (Alk12 labeling)” value is “much lower than the control”. The “global lysine acetylation level” value in the assay on Jurkat cells [2] is on record as “predominantly increased the acetylation of protein bands around 55 kDa”.

On to `O=C(CCCCCCC(=O)Nc1ccccc1)NO` [SAHA], for which the “global protein lysine fatty acylation vs control (Alk12 labeling)” value with Jurkat cells [1] is listed as “much lower than the control”. Also, the “global lysine acetylation level” value in the assay on Jurkat cells [2] is reported as “predominantly increased the acetylation of protein bands around 55 kDa”.

Take KQTARKSTGGWW [Acetyl H3K9]: the Km on HDAC8 (setting [3]) was above 600 µM; on HDAC8 (setting [4]), above 300 µM. Besides, the kcat/Km at HDAC8 (setting [4]) is recorded as 480.8 ^b S^−1.M^−1.

For the compound KQTARKSTGGWW [Butyryl H3K9], the Km on HDAC8 (setting [3]) is above 200 µM.

With KQTARKSTGGWW [Dodecanoyl H3K9], on HDAC8 (setting [5]), the Km is 69.5 ± 10.1 µM and the kcat is on record as 0.0123 ± 0.0013 S^−1.

Take KQTARKSTGGWW [Myristoyl H3K9]: the “demyristoylation catalytic efficiency relative to deacetylation” value at HDAC8 (HDAC8 purified from Sf9 insect cells, myristoyl- vs acetyl-H3K9) was above 2 times. For the same compound, the Km on HDAC8 (setting [3]) is around 16 µM. Besides, at HDAC8 (setting [5]), the Km stood at 15.8 ± 5.1 µM and the kcat stood at 0.0019 ± 0.0003 S^−1. On HDAC8 (setting [4]), the Km amounted to 60.5 µM, the kcat is reported as 0.0755 ^b S^−1 and the kcat/Km was 1,246 ^b S^−1.M^−1.

Regarding KQTARKSTGGWW [Octanoyl H3K9], on HDAC8 (setting [5]), the Km was 146 ± 10.3 µM and the kcat was 0.0202 ± 0.0005 S^−1.

For the compound KQTARKSTGGWW [Palmitoyl H3K9], on HDAC8 (setting [5]), the Km stood at 18.3 ± 7.4 µM and the kcat is reported as 0.0005 ± 0.00007 S^−1.
